Data: ChEMBL document CHEMBL1131430, “Discovery and structure-activity relationship of the first non-peptide competitive human glucagon receptor antagonists” (J Med Chem, 1998)

Molecular target: T1, Glucagon receptor (Homo sapiens, UniProt P47871)
Test: Binding affinity towards cloned human glucagon receptor in BHK cells.
Assay type: cell-based
Outline: (§1)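 Competition binding on plasma membranes (0.5 μg protein/well) from BHK cells stably expressing recombinant human glucagon receptor, selected with 0.5 mg/mL G-418. Nonspecific binding with 10⁻⁶ M glucagon. Filtration, gamma counting; IC50 mean ± SD, n = 2.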

T1 sequence (P47871 whole entry): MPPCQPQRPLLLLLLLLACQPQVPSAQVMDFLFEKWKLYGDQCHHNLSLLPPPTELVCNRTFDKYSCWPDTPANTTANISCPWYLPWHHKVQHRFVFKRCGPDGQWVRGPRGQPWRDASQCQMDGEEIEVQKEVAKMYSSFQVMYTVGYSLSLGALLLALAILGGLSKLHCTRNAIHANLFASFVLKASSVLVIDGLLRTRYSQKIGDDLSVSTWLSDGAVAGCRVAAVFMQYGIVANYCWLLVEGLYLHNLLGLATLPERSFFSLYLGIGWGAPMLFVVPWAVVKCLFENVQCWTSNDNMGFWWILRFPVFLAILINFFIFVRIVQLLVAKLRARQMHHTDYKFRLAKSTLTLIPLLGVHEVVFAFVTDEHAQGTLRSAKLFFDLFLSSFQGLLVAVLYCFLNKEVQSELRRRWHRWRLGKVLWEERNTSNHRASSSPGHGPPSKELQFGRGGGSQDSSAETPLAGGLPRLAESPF

O=C(O)c1ccc(C(=O)CSc2nc3ccccc3[nH]2)cc1 and O=C(CSc1nc2ccccc2[nH]1)c1ccc(O)cc1 cannot be ordered by IC50: over 500 µM for the first, over 60 µM for the second.

CO/N=C(/CSc1nc2ccccc2[nH]1)c1ccc(O)c(Cl)c1 and O/N=C(/CSc1nc2ccccc2[nH]1)c1ccc(O)c(Cl)c1 cannot be ordered by IC50: over 500 µM for the first, over 500 µM for the second.

CCCC(Sc1nc2ccccc2[nH]1)C(=O)c1ccc(O)c(O)c1 (stereo not drawn) and O=C(CCCSc1nc2ccccc2[nH]1)c1ccc(O)c(O)c1 cannot be ordered by IC50: over 500 µM for the first, over 500 µM for the second.

First: COc1cc(C(=O)CSc2nc3ccccc3[nH]2)ccc1O
Second: COc1ccc(C(=O)CSc2nc3ccccc3[nH]2)cc1OC
The IC50 of the first is lower: 41 µM for the first, over 500 µM for the second.

Going from O=C(CSc1nc2cc(Cl)c(Cl)cc2[nH]1)c1ccc(O)c(O)c1 to COc1ccc2[nH]c(SCC(=O)c3ccc(O)c(O)c3)nc2c1, the IC50 rises from 20 µM to 42 µM (2.1-fold).

Compared with O=C(CSc1nc2ccccc2[nH]1)c1cccc(O)c1, O=C(O)c1cccc(C(=O)CSc2nc3ccccc3[nH]2)c1 is higher in IC50: 380 µM for the first, over 500 µM for the second. The first is the more potent here.

Compared with O=C(CSc1nc2ccc([N+](=O)[O-])cc2[nH]1)c1ccc(O)c(O)c1, CC(C)(C)c1ccc2nc(SCC(=O)c3ccc(O)c(O)c3)[nH]c2c1 is 10-fold lower in IC50: 55 µM for the first, 5.4 µM for the second.

First: O=C(CSc1nc2ccccc2[nH]1)c1ccccc1
Second: O=C(CSc1nc2ccccc2[nH]1)c1ccc(O)c(Cl)c1
The IC50 of the first is higher: over 500 µM for the first, 12 µM for the second. The second is the more potent here.

Compared with O=C(CSc1ccc2ccccc2n1)c1ccc(O)c(O)c1, O=C(CSc1nc2ccccc2o1)c1ccc(O)c(O)c1 is 1.6-fold higher in IC50: 160 µM for the first, 250 µM for the second.

First: Cn1c(SCC(=O)c2ccc(O)c(O)c2)nc2ccccc21
Second: O=C(CSc1nc2ccccc2s1)c1ccc(O)c(O)c1
The IC50 of the first is higher: over 500 µM for the first, 73 µM for the second. The second is the more potent here.

First: O=C(CSc1nc2ccccc2[nH]1)c1ccc(O)c(C(=O)O)c1
Second: O=C(CSc1nc2ccccc2[nH]1)c1ccc(Cl)c(Cl)c1
The IC50 of the first is lower: 200 µM for the first, over 500 µM for the second. The first is the more potent here.

First: Oc1ccc(/C(CSc2nc3ccccc3[nH]2)=N\OCc2ccccc2)cc1Cl
Second: O=C(CSc1nc2cc(OCc3ccccc3)ccc2[nH]1)c1ccc(O)c(O)c1
The IC50 of the first is higher: over 500 µM for the first, 18 µM for the second.

First: O=C(O)c1cccc(COc2ccc3[nH]c(SCC(=O)c4ccc(O)c(O)c4)nc3c2)c1
Second: COC(=O)c1cccc(COc2ccc3[nH]c(SCC(=O)c4ccc(O)c(O)c4)nc3c2)c1
The IC50 of the first is 5.9-fold higher: 95 µM for the first, 16 µM for the second. The second is the more potent here.

O=C(CSc1nc2ccccc2[nH]1)c1cc(O)cc(O)c1 and Oc1ccc(C(O)CSc2nc3ccccc3[nH]2)cc1Cl (stereo not drawn) cannot be ordered by IC50: over 500 µM for the first, over 500 µM for the second.

First: COC(=O)c1cccc(COc2ccc3[nH]c(SCC(=O)c4ccc(O)c(Cl)c4)nc3c2)c1
Second: O=C(CSc1nc(-c2ccccc2)c(-c2ccccc2)[nH]1)c1ccc(O)c(O)c1
The IC50 of the first is 20-fold lower: 9.2 µM for the first, 180 µM for the second. The first is the more potent here.

First: O=C(CSc1ncc[nH]1)c1ccc(O)c(O)c1
Second: O=C(CSc1nnc(-c2ccccc2)[nH]1)c1ccc(O)c(O)c1
The IC50 of the first is higher: over 500 µM for the first, 55 µM for the second.

Molecular target: T1, Glucagon receptor
Test: Compound was evaluated for its binding affinity towards cloned human Glucagon receptor in BHK cells
Assay type: cell-based
Outline: as §1

With O=C(CSc1nc2ccccc2[nH]1)c1ccc(O)c(O)c1 the IC50 was 20 µM.
